Drawing on PubChem BioAssay AID652000 (Sanford-Burnham Center for Chemical Genomics, 2013), this text covers activation for 24 compounds.

The campaign covered roughly 2,400 compounds. Fewer than 10 were called active.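 How the source made its calls: active means activation of at least 50%; inactive means the rest.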 Not all results are given here.

Chain of G-protein coupled receptor 183 (Homo sapiens) (P32249 whole entry, looked up): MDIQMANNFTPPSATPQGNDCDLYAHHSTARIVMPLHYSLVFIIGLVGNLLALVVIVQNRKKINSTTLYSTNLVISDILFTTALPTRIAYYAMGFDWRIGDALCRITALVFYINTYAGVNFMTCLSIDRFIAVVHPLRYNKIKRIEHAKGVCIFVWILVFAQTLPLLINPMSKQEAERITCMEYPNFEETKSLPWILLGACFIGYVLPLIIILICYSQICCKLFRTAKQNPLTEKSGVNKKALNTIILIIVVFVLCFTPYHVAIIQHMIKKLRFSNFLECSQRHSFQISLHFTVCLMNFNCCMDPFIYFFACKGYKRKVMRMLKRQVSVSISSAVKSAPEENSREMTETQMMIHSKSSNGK

For this assay, the target named is G-protein coupled receptor 183 (Homo sapiens) (UniProt P32249). In words: EBI2 receptor activation without oxysterol – cell-based, single concentration, agonist mode, luminescence, counter-screen for EBI2 antagonist project, confirmation (AID 652000). The following applies: EBI2-expressing cells, 60 min, at 5 µM, hits give high values, 0% vehicle, 100% 7α,25-dihydroxycholesterol control. In a few lines:
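System: beta-arrestin recruitment reporter cells, agonist mode. Amount: 1500 cells in each well. Probe or stimulus: no added oxysterol for test compounds. Compound: single concentration, 2.5 nL of 10 mM stock. Timing: 37°C overnight seeding and 60-min compound, 25°C dark 60-min detection. Signal: luminescence. Benchmarks: 7alpha,25-OHC positive control.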
As for `O=C(NCc1ccc(Cl)cc1)C1CCN(S(=O)(=O)c2cccs2)CC1`, the activation was 0.21% (inactive).

Consider `O=C(CCNS(=O)(=O)c1ccccc1)NCCSc1ccc(Br)cc1`, for which the activation is -1.84% (inactive).

As to `Cc1ccc(O/C=C2\OC(=O)c3ccccc32)cc1`, the activation was -0.84% (inactive).

Regarding `O=C(COc1ccc2ccccc2c1)N1CCN(C(=O)c2cccs2)CC1`, the activation was 0.16% (inactive).

As to `COc1ccc(/C=C/C(=O)c2ccc(OC)cc2O)cc1`, the activation was -0.61% (inactive).

Turning to `Fc1ccc(N2CCN(Cc3cnc(Oc4ccc(Br)cc4)s3)CC2)cc1`, the activation is 1.8% (inactive).

Regarding `CCOC(=O)N1CCN(C(=O)COc2ccc(Cl)cc2C)CC1`, the activation is 0.57% (inactive).

On to `CN(Cc1ccc(F)cc1)C(=O)COc1ccc2ccccc2c1`, for which the activation was 0.62% (inactive).

Turning to `Cc1ccc(S(=O)(=O)N2CCN(C(=O)CSc3cc(C)ccc3C)CC2)c(C)c1`, the activation was 1.03% (inactive).

For the compound `Cc1ccc2oc(=O)c3cnn(CC(=O)N(Cc4ccco4)C4CCCCC4)c3c2c1`, the activation was -0.75% (inactive).

On to `Cc1cc(C)cc(Oc2nc3c(C)cccn3c(=O)c2/C=C(\C#N)C(=O)NC2CCS(=O)(=O)C2)c1` (centres undefined), for which the activation was -1.11% (inactive).

As to `Cc1cc(Cl)c2oc(C(=O)N3CCC(O)(c4ccccc4)CC3)c(C)c2c1`, the activation was -0.43% (inactive).

For `COc1ccc(CNC(=O)CN(c2ccc(OC)c(Cl)c2)S(=O)(=O)c2ccc(C)cc2)cc1`, the activation was -1.61% (inactive).

Turning to `Cc1ccc(N2CC(C(=O)Nc3ccc(S(=O)(=O)N4CCCC4)cc3)CC2=O)cc1C` (centres undefined), the activation is 1.21% (inactive).

Take `O=C(C(c1ccccc1)c1ccccc1)N1CCN(CC(O)COc2ccccc2)CC1` (centres undefined): the activation was -0.02% (inactive).

With `O=C(CC(c1ccccc1)c1ccccc1)NCC(O)c1ccc([N+](=O)[O-])cc1` (centres undefined), the activation is -0.61% (inactive).

Regarding `Cc1ccc(S(=O)(=O)N2CCN(CC(=O)N/N=C/c3ccc(Br)s3)CC2)cc1`, the activation was 0.71% (inactive).

With `N#CC(=C1CCCC1)c1nc(-c2ccc(Cl)cc2)cs1`, the activation is -0.93% (inactive).

Take `Cc1cc(OCC(=O)N2CCN(c3ncccn3)CC2)ccc1Cl`: the activation is 1.39% (inactive).

As to `O=C(/C=C/c1ccc(Cl)cc1)N1CCN(c2ccccc2[N+](=O)[O-])CC1`, the activation is 1.03% (inactive).

With `O=C(Nc1ncc2c(n1)CC(c1ccco1)CC2=O)c1ccc(Cl)cc1` (centres undefined), the activation is 1.34% (inactive).

As for `CCOc1ccc(CCN2C(=S)N([C@@H](CC(C)C)CN3CCC[C@@H]3CN3C(=S)NC[C@@H]3Cc3ccc(O)cc3)C[C@@H]2Cc2ccc(O)cc2)cc1`, the activation is -0.93% (inactive).

As for `COc1ccc(OCC(=O)N2CCN(C(=O)COc3ccccc3)CC2)cc1`, the activation was -0.25% (inactive).

Take `O=C(NNC(=O)c1ccc2ccccc2c1)c1ccc(Cl)cc1`: the activation is 0.21% (inactive).
